Among the data in article PMC8598261 (European Journal of Medicinal Chemistry, 2021) are cytotoxic effect, IC50 and remaining activity values, retold here.

Bounds are passed on as bounds.

One data set deals with U937 cells. The experiment in a line: U937 cell growth inhibition / cell viability by MTT assay. Format: cell-based, human. To be noted: lowest concentrations (range 1 nM to 100 μM), 48 h. The procedure, abridged: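 Human U937 cells were grown in RPMI 1640 with 10% FBS, penicillin and streptomycin at 37 °C in 5% CO2. They were seeded at 10000 cells/well and exposed to test compound at 1 nM–100 μM for 48 h, with matched DMSO-only controls. MTT (0.1 mg/well) was added for 4 h at 37 °C, then cells were lysed and A595 read. Viability is % of control (100%), mean of three independent experiments.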
A general note: Tetrazolium dyes change colour on reduction, which living cells bring about.

The target in a further data set is T1, caspase-1 (Homo sapiens, UniProt P29466).
T1 sequence (P29466 120-297 limits assumed): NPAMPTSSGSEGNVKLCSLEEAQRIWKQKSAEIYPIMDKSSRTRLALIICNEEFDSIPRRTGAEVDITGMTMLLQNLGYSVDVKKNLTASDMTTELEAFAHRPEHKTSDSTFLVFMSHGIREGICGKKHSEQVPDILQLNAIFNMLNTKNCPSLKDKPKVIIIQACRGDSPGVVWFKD
T1 sequence (P29466 317-404 limits assumed): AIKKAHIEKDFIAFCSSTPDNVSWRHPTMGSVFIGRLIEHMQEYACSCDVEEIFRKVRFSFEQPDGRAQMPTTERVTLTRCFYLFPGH
In words: Caspase-1 inhibition assay, cleavage of fluorogenic substrate YVAD-AFC. As to conditions: for remaining activity at 100 µM: read-out: Enzyme activity (% at 100 μM). It is filed as biochemical. The procedure, abridged:
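Fluorogenic caspase-1 assay: cleavage of YVAD-AFC releases free AFC, followed as a time course of fluorescence increase (Ex/Em 400/505 nm) and compared with an untreated control. Test compounds were run as 10-dose, 3-fold serial dilutions starting at 100 μM or 10 μM to give IC50. Residual activity at 100 μM is reported as % enzyme activity.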

Consider `CC(C)(C)CC(NCC(O)CC(=O)[O-])c1nnnn1CCCC(=O)N1CCc2ccccc2C1.[Na+]` (centres unmarked) [5ae, Sodium-4-((1-(1-(4-(3,4-dihydroisoquinolin-2(1H)-yl)-4-oxobutyl)-1H-tetrazol-5-yl)-3,3-dimethylbutyl)amino)-3-hydroxybutanoate], for which, in the data set with U937 cells, the cytotoxic effect result is “low or is not significant”. By IC50 is commonly meant the concentration needed to halve the response being measured. Turning to `O=C(O)C[C@@H](O)CNC(c1cccs1)c1nnnn1CCCC(=O)NCc1ccccc1` (mixture of isomers) [(3R)5bf, Sodium (3R)-4-(((1-(4-(benzylamino)-4-oxobutyl)-1H-tetrazol-5-yl)(thiophen-2-yl)methyl)amino)-3-hydroxybutanoate], on caspase-1, the IC50 was found to be 77.8 µM and the remaining activity at 100 µM stood at 49.6%. Regarding `CC(C)(C)CC(c1nnnn1CCCC(=O)N1CCc2ccccc2C1)N(Cc1ccccc1)C[C@H](O)CC(=O)O` (mixture of isomers) [(3R)16ac, Sodium (3R)-4-((1-(1-(4-(3,4-dihydroisoquinolin-2(1H)-yl)-4-oxobutyl)-1H-tetrazol-5-yl)-3,3-dimethylbutyl)(benzyl)amino)-3-hydroxybutanoate], on caspase-1, the 50% inhibitory concentration (IC50) was 15 µM and the remaining activity at 100 µM was found to be 4.45%.

As for `CC(NCC(O)CC(=O)O)c1nnnn1CCCC(=O)N1CCc2ccccc2C1` (centres unmarked) [5aa, Sodium 4-((1-(1-(4-(3,4-dihydroisoquinolin-2(1H)-yl)-4-oxobutyl)-1H-tetrazol-5-yl)ethyl)amino)-3-hydrxybutanoate], the remaining activity at 100 µM on caspase-1 is more than 96.7%. With `O=C(O)CC(O)CNC(c1ccccc1)c1nnnn1CCCC(=O)NCc1ccccc1` (centres unmarked) [5be, Sodium 4-(((1-(4-(benzylamino)-4-oxobutyl)-1H-tetrazol-5-yl)(phenyl)methyl)amino)-3-hydroxybutanoate], at caspase-1, the remaining activity at 100 µM is more than 96.7%. As for `COc1cc2c(cc1OC)CN(C(=O)CCCn1nnnc1C(NCC(O)CC(=O)O)C(C)C)CC2` (centres unmarked) [5ca, Sodium 4-((1-(1-(4-(6,7-dimethoxy-3,4-dihydroisoquinolin-2(1H)-yl)-4-oxobutyl)-1H-tetrazol-5-yl)-2-methylpropyl)amino)-3-hydroxybutanoate], the remaining activity at 100 µM on caspase-1 is more than 96.7%.

As for `O=C(O)C[C@H](O)CNC(c1ccccc1)c1nnnn1CCCC(=O)N1CCc2ccccc2C1` (mixture of isomers) [(3S)5 ag, Sodium (3S)-4-(((1-(4-(3,4-dihydroisoquinolin-2(1H)-yl)-4-oxobutyl)-1H-tetrazol-5-yl)(phenyl)methyl)amino)-3-hydroxybutanoate], on caspase-1, it took 68 µM to reach half-maximal inhibition (IC50) and the remaining activity at 100 µM came to 48.6%. For `CC(NCC(O)CC(=O)O)c1nnnn1CCCC(=O)NCc1ccccc1` (centres unmarked) [5ba, Sodium 4-((1-(1-(4-(benzylamino)-4-oxobutyl)-1H-tetrazol-5-yl)ethyl)amino)-3-hydroxybutanoate], the remaining activity at 100 µM on caspase-1 was more than 96.7%. In the case of `CC(C)CC(c1nnnn1CCCC(=O)N1CCc2ccccc2C1)N(Cc1ccccc1)CC(O)CC(=O)[O-].[Na+]` (centres unmarked) [16aa, Sodium 4-(benzyl(1-(1-(4-(3,4-dihydroisoquinolin-2(1H)-yl)-4-oxobutyl)-1H-tetrazol-5-yl)-3-methylbutyl)amino)-3-hydroxybutanoate], the cytotoxic effect entry in the data set on U937 cells is listed as “low or is not significant”.

Take `O=C(O)C[C@@H](O)CNC(c1cccs1)c1nnnn1CCCC(=O)N1CCc2ccccc2C1` (mixture of isomers) [(3R)5ah, Sodium (3R)-4-(((1-(4-(3,4-dihydroisoquinolin-2(1H)-yl)-4-oxobutyl)-1H-tetrazol-5-yl)(thiophen-2-yl)methyl)amino)-3-hydroxybutanoate]: on caspase-1, the half-maximal inhibitory concentration (IC50) turned out to be 32.6 µM and the remaining activity at 100 µM was found to be 29%. For the compound `COc1cc2c(cc1OC)CN(C(=O)CCCn1nnnc1C(NCC(O)CC(=O)O)c1cccs1)CC2` (centres unmarked) [5ce, Sodium 4-(((1-(4-(6,7-dimethoxy-3,4-dihydroisoquinolin-2(1H)-yl)-4-oxobutyl)-1H-tetrazol-5-yl)(thiophen-2-yl)methyl)amino)-3-hydroxybutanoate], the remaining activity at 100 µM at caspase-1 was more than 96.7%. The same measure, in the same setting: next, `CC(C)C(NCC(O)CC(=O)O)c1nnnn1CCCC(=O)NCc1ccccc1` (centres unmarked) [5bb, Sodium 4-((1-(1-(4-(benzylamino)-4-oxobutyl)-1H-tetrazol-5-yl)-2-methylpropyl)amino)-3-hydroxybutanoate]: more than 96.7%. Turning to `CC(C)(C)CC(NC[C@H](O)CC(=O)O)c1nnnn1CCCC(=O)N1CCc2ccccc2C1` (mixture of isomers) [(3R)5ae, Sodium (3R)-4-((1-(1-(4-(3,4-dihydroisoquinolin-2(1H)-yl)-4-oxobutyl)-1H-tetrazol-5-yl)-3,3-dimethylbutyl)amino)-3-hydroxybutanoate], at caspase-1, the 50% inhibitory concentration (IC50) worked out at 12.2 µM and the remaining activity at 100 µM came out at 9.71%. For `O=C(O)C[C@@H](O)CNC(c1ccccc1)c1nnnn1CCCC(=O)N1CCc2ccccc2C1` (mixture of isomers) [(3R)5 ag, Sodium (3R)-4-(((1-(4-(3,4-dihydroisoquinolin-2(1H)-yl)-4-oxobutyl)-1H-tetrazol-5-yl)(phenyl)methyl)amino)-3-hydroxybutanoate], in that order: 53.5 µM and 40.5%. With `O=C(O)CC(O)CNC(c1cccs1)c1nnnn1CCCC(=O)NCc1ccccc1` (centres unmarked) [5bf, Sodium 4-(((1-(4-(benzylamino)-4-oxobutyl)-1H-tetrazol-5-yl)(thiophen-2-yl)methyl)amino)-3-hydroxybutanoate], the remaining activity at 100 µM on caspase-1 was more than 96.7%. Take `O=C(O)C[C@H](O)CNC(c1cccs1)c1nnnn1CCCC(=O)N1CCc2ccccc2C1` (mixture of isomers) [(3S)5ah, Sodium (3S)-4-(((1-(4-(3,4-dihydroisoquinolin-2(1H)-yl)-4-oxobutyl)-1H-tetrazol-5-yl)(thiophen-2-yl)methyl)amino)-3-hydroxybutanoate]: on caspase-1, 51.4 µM corresponded to half-maximal inhibition (IC50) and the remaining activity at 100 µM came out at 37.2%.
